{"source": "paper PMC2587450", "about": "(International journal of cancer. Journal international du …, 2008)", "key": {"[1]": {"conditions": "cited from earlier work"}, "[2]": {"system": "MV3 melanoma-induced angiogenesis", "assay": "MV3 tumor-induced angiogenesis in quail embryonic CAM", "type": "in vivo, Japanese quail (Coturnix coturnix japonica)", "conditions": "MV3 on quail CAM, 20 μg daily, day 12", "how_it_was_run": "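Japanese quail eggs ethanol-cleaned, kept at 37°C without CO₂ to embryonic day 3, then opened and contents moved to 6-well plates at 37°C. Day 6: MV3 cells (1 × 10⁷/50 μl PBS) applied onto CAM; after 24 h growth, 20 μg test compound per 50 μl PBS daily. Tumors excised and weighed; remaining membrane slide-mounted, fractal dimension (Df) measured in square area opposite the tumor.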"}, "α1β1 integrin": {"system": "α1β1 integrin", "conditions": "reduced disulfide bonds, cysteines blocked with vinylpyridine; cited from earlier work"}, "[3]": {"type": "in vivo, mouse", "conditions": "mice"}, "B16F10 mouse melanoma": {"system": "B16F10 mouse melanoma", "assay": "B16F10 melanoma growth in syngeneic C57BL/6 mice", "type": "in vivo", "conditions": "for effect on tumor growth, i.p. route: B16F10 melanoma model", "how_it_was_run": "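Daily caliper volumes (width² × length × 0.52). Formalin-fixed paraffin 5-μm sections: anti-von Willebrand factor vessels counted in 10 high-power fields (400×) and averaged, blinded, 3 investigators; colorimetric TUNEL; S.D. from 5 animals.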"}, "dHMVEC [4]": {"system": "dHMVEC", "assay": "dHMVEC proliferation assay", "type": "cell-based, human", "conditions": "BrdUrd, induced by 2% FBS or 50 ng/ml hrVEGF or vpVEGF, 2 μM obtustatin for VEGF"}, "dHMVEC [5]": {"system": "dHMVEC", "assay": "Apoptosis assays in dHMVEC", "type": "cell-based, human", "conditions": "2 μM", "how_it_was_run": "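Primary adult dermal microvascular endothelial cells (passages 5–8, complete EBM-2). Annexin V: 2 μM test compound 16 h in complete EBM-2, cells detached, annexin V-FITC stained, two-colour flow cytometry within 1 h. Caspase 3: ±2 μM 16 h in complete medium, vincristine 50 μg/ml as positive control, lysates read by colorimetric ELISA at 450 nm. Morphology: 90% confluent cells, 2 μM 24 h, 2% paraformaldehyde-fixed, phase contrast 200×.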"}, "MV3": {"system": "MV3", "assay": "Apoptosis in MV3 melanoma cell line", "type": "cell-based", "conditions": "MV3 human melanoma cell line (data not shown)"}, "B16F10": {"system": "B16F10", "assay": "Apoptosis in B16F10 melanoma cell line", "type": "cell-based", "conditions": "B16F10 mouse melanoma cell line (data not shown)"}, "[6]": {"type": "in vivo, mouse", "conditions": "mice, Western blot, variety of time intervals"}}, "data": [{"compound": "O=c1[nH]cc(F)c(=O)[nH]1", "note": "[5-fluorouracil (5-FU), 5-fluorouracil]", "values": [{"measurement": "half life time", "setting": "[1]", "value": "about 100 minutes"}]}, {"compound": "Ethylpyridylated(EP)-obtustatin [EP-obtustatin]", "values": [{"measurement": "tumor-induced angiogenesis, angiogenesis index as fractal dimension (Df)", "setting": "[2]", "value": "no activity"}, {"measurement": "change of activity against α1β1 integrin versus native obtustatin", "setting": "α1β1 integrin", "value": "over four orders of magnitude decreasing activity"}]}, {"compound": "obtustatin", "values": [{"measurement": "behavioral signs and body weight", "setting": "[3]; single i.v. doses up to 20 mg/kg, 10 days observation", "value": "did not reveal any toxic side effects"}, {"measurement": "H&E sections of liver", "setting": "[3]; single i.v., 10 mg/kg and 20 mg/kg groups, after 10 days", "value": "small areas of inflammations and necrotic patches in liver"}, {"measurement": "H&E sections of spleen", "setting": "[3]; single i.v., 20 mg/kg group, after 10 days", "value": "significant necrotic patches in all animals"}, {"measurement": "H&E sections of brain, lung, kidney, liver and spleen", "setting": "[3]; single i.v., all concentrations up to 7 mg/kg, after 10 days", "value": "no effects"}, {"measurement": "effect on tumor growth, i.p. route", "setting": "B16F10 mouse melanoma; 2.5 mg/kg i.p. (data not shown)", "value": "no effect on tumor growth"}, {"measurement": "effect on tumor growth, i.p. route", "setting": "B16F10 mouse melanoma; 5 mg/kg i.p. (data not shown)", "value": "only slightly, close to no significant ratio tumor suppression"}, {"measurement": "vessel number in paraffin sections of tumor (anti-von Willebrand factor)", "setting": "B16F10 mouse melanoma; B16F10 melanoma, obtustatin treated animals vs control", "value": "significant reduction of vessel number"}, {"measurement": "TUNEL staining of endothelial cells in tumor sections", "setting": "B16F10 mouse melanoma; B16F10 melanoma, obtustatin-treated animals", "value": "positive staining of DNA strand breaks"}, {"measurement": "body weight during multiple injections", "setting": "B16F10 mouse melanoma; melanoma experiments in mice, 5 and 2.5 mg/kg i.v., multiple injections", "value": "did not show any changes in body weight"}, {"measurement": "tumor-induced angiogenesis, angiogenesis index as fractal dimension (Df)", "setting": "[2]", "value": "significantly diminished"}, {"measurement": "endothelial cell proliferation", "setting": "dHMVEC [4]", "value": "potent inhibitor of endothelial cell proliferation"}, {"measurement": "caspase 8, fluorescent ELISA and Western blot", "setting": "dHMVEC [5]; 2 hours", "value": "appears to be activated"}, {"measurement": "caspase 3, colorimetric ELISA and Western blot", "setting": "dHMVEC [5]; 16 hours (ELISA)", "value": "release of caspase 3"}, {"measurement": "annexin V binding (early apoptosis), flow cytometry", "setting": "dHMVEC [5]; 16 hours, complete EBM-2 media", "value": "annexin V binds to the surface of dHMVEC"}, {"measurement": "cell morphology", "setting": "dHMVEC [5]; 24 hours, complete medium with 5% FBS", "value": "typical apoptotic morphology"}, {"measurement": "apoptosis induction", "setting": "MV3", "value": "no apoptotic properties"}, {"measurement": "apoptosis induction", "setting": "B16F10", "value": "no apoptotic properties"}, {"measurement": "detection in blood plasma after i.p. injection", "setting": "[6]", "value": "not detectable"}]}]}
